# OX1R antag-1: antagonists of human orexin 1 receptor (OX1R); 1.8% of 330,000 active; AID 485270, 2010; Orexin/Hypocretin receptor type 1 (Homo sapiens), O43613; OX1R-expressing cells, FRET antagonist read-out; inhibition, % at 6.6 µM; in the data active = inhibition mostly above about 38%, no sharp cut-off; inactive = mostly below about 40%;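 also: 0% = agonist challenge alone and 100% = reference antagonist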
# OX1R antag-2: OX1R (HCRTR1) antagonists, primary screen, fluorescence, CHO/OX1R cells, Fluo-8 calcium, orexin A; Fluo-8 calcium fluorescence; inhibition, % at 5 µM; 0.43% of 330,000 active; AID 434989, 2010;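 active = inhibition above its plate's threshold, mean inhibition of all tested compounds on the plate plus 3 SD, cut at about 37% in these data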;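 also: 0% = orexin A challenge wells and 100% = SB-334867-A antagonist wells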
# TAAR1 antagonist: human TAAR1 antagonists, primary screen, Fluo-8 calcium fluorescence, CHO RD-HGA16 cells. Trace amine-associated receptor 1 (Homo sapiens), Q96RJ0. antagonist. inhibition, % at 3 µM. 1.5% of 360,000 active;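 active = inhibition above a per-plate cutoff, the mean inhibition of test compounds on that plate plus 3 SD, cut at about 49% in these data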;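 also: 0% = DMSO plus EC80 beta-PEA response and 100% = DMSO alone without agonist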
#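 Test system – hTAAR1-expressing CHO RD-HGA16 cells, Gα16-coupled · Reagent – β-PEA at EC80 concentration, post-compound challenge · Compound dosing – 3 µM, single point · Timing – 140 s kinetic read after compound, 140 s after agonist · Detection – Fluo-8 intracellular calcium dye fluorescence, real-time kinetic reads · Control set – DMSO and EC80 PEA controls · Repeats – n of 1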
# GPR7 antag: GPR7 receptor antagonists, primary screen, cell-based, fluorescence, single concentration | inhibition, % at 4.4 µM | GPR7-expressing cells, fluorescence antagonist assay | AID 1861, 2009 | 1.1% of 290,000 active; in the data active = inhibition above about 16%, passing the limit was not always enough;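 also: cells stimulated with the agonist NPW; 0% = agonist with vehicle and 100% = vehicle without agonist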
# Target sequence (P48145 whole entry, looked up): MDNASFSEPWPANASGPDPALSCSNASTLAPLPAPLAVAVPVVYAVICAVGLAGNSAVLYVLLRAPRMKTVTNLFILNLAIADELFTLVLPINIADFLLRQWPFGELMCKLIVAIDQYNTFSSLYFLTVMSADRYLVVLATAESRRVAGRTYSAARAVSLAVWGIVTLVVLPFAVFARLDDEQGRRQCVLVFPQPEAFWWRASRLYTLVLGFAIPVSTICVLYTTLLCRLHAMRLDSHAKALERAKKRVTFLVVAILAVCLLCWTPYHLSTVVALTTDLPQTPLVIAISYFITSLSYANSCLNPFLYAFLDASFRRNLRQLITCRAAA
# TAAR1 agonist: human TAAR1 agonists, primary screen, Fluo-8 calcium fluorescence, CHO RD-HGA16 cells. 0.99% of 360,000 active. Trace amine-associated receptor 1 (Homo sapiens), Q96RJ0. AID 624467, 2012. vehicle wells 0%, saturating PEA agonist 100%. activation, % at 3 µM;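 active = activation above the mean activation of all test compounds in the run plus 3 SD, cut at about 38% in these data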
#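 Repeats: no replicates (n 1) | Material: CHO-derived RD-HGA16 cells with stable Gα16 and human TAAR1 | Technique: Kinetic Fluo-8 calcium fluorescence | Schedule: 17-24 h seeding, 75 min 37 °C dye, 30 min RT | Evaluation: % activation from peak over basal fluorescence ratio, DMSO-to-PEA scaled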
# CHO parental Ca: ATP-evoked calcium signal inhibitors, parental CHO, primary screen, counter-screen for OX1R antagonist project, cell-based, fluorescence, Fluo-8 calcium dye; parental CHO-K1, ATP-induced calcium, Fluo-8 fluorescence; inhibition, % at 5.6 µM; 0.63% of 330,000 active;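 active = inhibition above that plate's mean sample inhibition plus 3 SD, cut at about 26% in these data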;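 also: 0% = ATP-challenged DMSO wells and 100% = DMSO wells without ATP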
#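 Material: parental CHO cells / Compound: single nominal dose of 5.6 µM per compound / Signal: Fluo-8 fluorescence / Replicates: singlicate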
# TAAR1 ag conf: human TAAR1 agonists, retest of hits, confirmation, Fluo-8 calcium fluorescence, CHO RD-HGA16 cells. shares compounds with TAAR1 agonist. scaled: DMSO 0%, maximal phenethylamine 100%. 82% of 2,400 active. AID 651783, 2012. activation, % at 3 µM;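 active = activation above a cutoff set at the run's mean compound activation plus 3 SD, cut at about 39% in these data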
# Ga16 ag counter: nonselective calcium mobilization agonists, CHO-Ga16 cells, counter-screen for hTAAR1 agonist project, cell-based, fluorescence, CHO-Ga16 parental line; shares compounds with TAAR1 agonist; Fluo-8 calcium fluorescence; normalized to maximal ATP response, DMSO zero; activation, % at 3 µM; 50% of 2,400 active; AID 651787, 2012;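 active = activation above the run cutoff, the mean activation over all tested wells plus 3 SD, cut at about 12% in these data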;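 also: 0% = DMSO wells and 100% = maximal ATP response on the peak over basal ratio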
# TAAR1 desensitize: TAAR1 desensitization by agonist hits, confirmation, counter-screen for TAAR1 agonist project, cell-based, fluorescence, tachyphylaxis; shares compounds with TAAR1 agonist; CHO RD-HGA16 hTAAR1, Fluo-8 calcium, beta-PEA response inhibition; inhibition, % at 3 µM; 46% of 2,400 active;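 active = inhibition above the run cutoff, the mean inhibition of all test compounds plus 3 SD, cut at about 49% in these data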;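 also: beta-PEA stimulus applied at its EC80; loss of beta-PEA calcium signal after compound pretreatment read as receptor desensitization; 0% = DMSO with beta-PEA at EC80 and 100% = DMSO alone without agonist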
# Ga16 nonsel ant: inhibition of ATP-evoked calcium response in CHO-Ga16 cells, counter-screen for TAAR1 agonist project, cell-based, fluorescence; AID 651952, 2012; inhibition, % at 3 µM; shares compounds with TAAR1 agonist; 39% of 2,400 active; CHO-Ga16 ATP-induced calcium, Fluo-8 fluorescence;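 active = inhibition above the plate's mean compound inhibition plus 3 SD, computed per plate, cut at about 22% in these data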;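 also: 0% = EC80 ATP with DMSO and 100% = DMSO wells without ATP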
# The depositor's hits bear a star; nt = no result shown. A selection: hits, their analogues and other compounds. The true share with any hit is near 4.6%.
SMILES,OX1R antag-1,OX1R antag-2,TAAR1 antagonist,GPR7 antag,TAAR1 agonist,CHO parental Ca,TAAR1 ag conf,Ga16 ag counter,TAAR1 desensitize,Ga16 nonsel ant
O=C(Nc1n[nH]c(=S)s1)c1ccc2ccccc2c1,3,2,20,13,57*,15,42*,20*,2,5
CC1CCCC/C1=N\NC(=S)NCCc1ccccc1 (centres undefined),0,-38,-17,3,57*,-4,45*,0,4,1
Fc1cc(F)c(C2SCCN2C(=S)Nc2cccc(C(F)(F)F)c2)c(F)c1 (centres undefined),-4,0,3,10,66*,-4,52*,31*,56*,38*
CC[N+](CC)(CC)CCOc1ccc(/C=C/c2ccccc2)cc1,13,1,-2,nt,15,3,nt,nt,nt,nt
COc1ccc(NC(C)=O)cc1S(=O)(=O)Nc1ccc(S(=O)(=O)N2CCCCC2)cc1,6,-12,-8,nt,2,1,nt,nt,nt,nt
COc1ccc(CCNC(=O)/C=C/C(=O)O)cc1,3,-12,30,-7,62*,3,81*,2,50*,5
O=C(CNc1cccc(Br)c1)Nc1ccc(S(=O)(=O)N2CCCCC2)cc1,nt,nt,-9,nt,10,nt,nt,nt,nt,nt
O=C(COc1ccccc1)NC(=S)Nc1cccc2cc(O)ccc12,-9,-14,45,-8,72*,-2,67*,24*,49*,29*
Cc1ccc(NN2C(=O)C=C(c3ccccc3)C2=O)cc1,nt,nt,43,0,52*,nt,27,20*,26,44*
COc1ccccc1CCn1cnc(-c2ccc(Cl)cc2)c1CC(C)C,nt,nt,66*,nt,53*,nt,84*,3,55*,19
COc1ccccc1CCNC(=O)C(=O)NCC1CCCN1S(=O)(=O)c1ccccc1 (centres undefined),49*,20,59*,nt,49*,-33,72*,8,65*,31*
Cc1ccc(C(C)C)c(OCC(O)CN2CCN(CCO)CC2)c1 (centres undefined),1,7,-11,0,7,-16,nt,nt,nt,nt
CSc1nc(-c2ccc(Cl)cc2)nn1S(=O)(=O)c1ccccc1,10,-8,nt,-4,nt,-8,nt,11,nt,-4
COC(=O)c1ccc(OC)c(Cn2c(=O)n(C)c(=O)c3sccc32)c1,-2,-27,nt,-12,nt,-13,nt,nt,nt,nt

# Assay outcomes (PubChem)
